Results collected from several papers.
Compare with care: the assays were run in different laboratories.
pH: 7.4

SMILES	method	matrix	time	measurement	result
O=C1NC2(CCC2)C(=O)N1c1ccc(F)c(C(F)(F)F)c1	HPLC	–	–	chromatographic logD	3
CCCCCC(=O)N[C@H]1[C@H]([C@H](O)[C@H](O)CO)OC(C(=O)O)=C[C@@H]1O	shake flask	aqueous buffer	2 h	logD	-0.92
c1cc(-c2ccc3ncnc(Nc4ncco4)c3c2)cc(N2C[C@H]3C[C@@H]2CO3)c1	shake flask	aqueous buffer	–	logD	3.5
O=c1c2cc(Cl)ccc2[nH]c(=S)n1Cc1cccnc1	shake flask	aqueous buffer	–	logD	3.16
CC1(C)NC(=O)N(c2ccc(F)c(C(F)(F)F)c2F)C1=O	HPLC	–	–	chromatographic logD	2.7
COc1cc(C(=O)c2nc(-c3cccc4[nH]ccc34)c[nH]2)cc(OC)c1OC	–	–	–	logD	3.69
CCCCCc1cn([C@H]2[C@H]([C@H](O)[C@H](O)CO)OC(C(=O)O)=C[C@@H]2O)nn1	shake flask	aqueous buffer	2 h	logD	-0.3
Cc1ccc2[nH]c(=S)n(Cc3cccnc3)c(=O)c2c1	shake flask	aqueous buffer	–	logD	2.88
